A short description of this data set: Toxicity liver stage against HepG2, at 10uM. The format is cell-based. Further details: test concentration 10 uM, cell line HepG2-A16-CD81EGFP. As to conditions: human, HepG2-A16-CD81EGFP cells; read-out: INHIBITION
The procedure, abridged:
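Uninfected HepG2-A16-CD81EGFP cells, 3 × 10^3 per well, 1536-well, plated on prespotted compound at 10 μM final, parasite-free screening media added to match infected plates; puromycin 10 μM positive, DMSO 0.5% negative; run in parallel with 48 h PbLuc assay at 37 °C, 5% CO2; viability by CellTiter-Glo luminescence, normalized to controls.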
On to `Cc1ccc2c(c1)c(C)cc(=O)n2CCC(=O)O`, for which the cytotoxicity at 10 µM is -5.6%.

`Cn1cnnc1SC1CCc2ccccc2NC1=O` (configuration not stated): the cytotoxicity at 10 µM is -0.373%.

Take `COCCCN1C(=O)c2ccc(C(=O)NCCc3c[nH]cn3)cc2C1=O`: the cytotoxicity at 10 µM was -3.76%.

Turning to `COc1ccc(OC)c(C(O)CN2CCN(c3cccc(C)c3)CC2)c1` (configuration not stated), the cytotoxicity at 10 µM was determined as 6.69%.

For the molecule `CCCS(=O)(=O)N1CCN(c2cc(-n3cccc3)nc(C)n2)CC1`, the cytotoxicity at 10 µM is 6.62%.

For `CC(=O)N1CCC(CSCc2ccco2)CC1`, the cytotoxicity at 10 µM amounted to 9.77%.

As to `Cn1cnc(S(=O)(=O)N2CCCn3cnc(CN4CCCC4)c3C2)c1`, the cytotoxicity at 10 µM is 1.27%.

As to `O=C(O)C1CCCN(C(=O)CCn2ccc3c(Br)cccc32)C1` (configuration not stated), the cytotoxicity at 10 µM came to 10.9%.

Turning to `Cc1c(C(=O)N2CCN(c3ncccn3)CC2)n(C)c2ccc(Cl)cc12`, the cytotoxicity at 10 µM is 3.99%.

As to `CCn1ncc(CN2CCN(C(=O)Cn3cc(Br)c(C)n3)CC2)c1C`, the cytotoxicity at 10 µM came to 0.301%.

Turning to `Cn1ccnc1SCC(=O)NCc1ccc2c(c1)CCC(=O)N2`, the cytotoxicity at 10 µM was determined as 7.66%.

With `Cc1nn(C)c2c(N3CCCC3)nc(C3CC3)nc12`, the cytotoxicity at 10 µM is 0.12%.

Regarding `NC(=O)c1cccc(-c2cnc(C3CCCNC3)cn2)c1` (configuration not stated), the cytotoxicity at 10 µM was -0.055%.

On to `O=C1NC2(CCc3ccccc31)CCN(Cc1cccnc1)C2` (configuration not stated), for which the cytotoxicity at 10 µM stood at 0.9%.

For the molecule `CNC(=O)c1cn[nH]c1C1CCCN1c1nc(C)cc(C)n1` (configuration not stated), the cytotoxicity at 10 µM came to 2.81%.

In the case of `CCC(=O)N1CCC(c2nc(C)c3c(n2)N(C)CCC3)CC1`, the cytotoxicity at 10 µM turned out to be 4.26%.

Consider `COCCc1ncc(CNC2(c3ccc(Cl)cc3Cl)CC2)cn1`, for which the cytotoxicity at 10 µM was -15.8%.

`CN(C)C(=O)CN1CCCC1c1nc(N)ncc1-c1ccc(F)cc1` (configuration not stated): the cytotoxicity at 10 µM is -8.94%.

For `O=C(c1cccs1)N1CCc2c(nc(N3CCCC3)[nH]c2=O)C1`, the cytotoxicity at 10 µM was -16.3%.

`O=S(=O)(Cc1ccccc1)CC(O)Cn1cccn1` (configuration not stated): the cytotoxicity at 10 µM was determined as 3.4%.

Regarding `CC(C)Oc1cccc(CNC(=O)NC2(CO)CCCC2)c1`, the cytotoxicity at 10 µM is -57.1%.

As to `CC(C)c1cc(C(=O)N(c2ccc(F)cn2)C2CCOCC2)nn1C`, the cytotoxicity at 10 µM was -4.65%.

As to `COCc1nnc(-c2cccc(C(=O)N(C(C)C)C3CCC3)c2)o1`, the cytotoxicity at 10 µM worked out at 1.51%.

`COc1ccc(S(=O)(=O)Nc2cccnc2-n2cncn2)c(C)c1`: the cytotoxicity at 10 µM stood at 3.64%.

As for `O=C1NCCCCC1NC(=O)N1CCCc2ccccc21` (configuration not stated), the cytotoxicity at 10 µM is -3.49%.

`CCN1N=C(C(=O)N2CCCC(c3noc(C)n3)C2)CCC1=O` (configuration not stated): the cytotoxicity at 10 µM is -12.9%.

In the case of `Cc1oc(-c2ccco2)nc1CC(=O)NCC(C)(C)N(C)C`, the cytotoxicity at 10 µM was -13.9%.

In the case of `CCN1CCN(c2ccc(F)cc2C(C)NCc2cscn2)CC1` (configuration not stated), the cytotoxicity at 10 µM is -10.3%.

`Cc1noc(C)c1CNCc1c(C(C)C)nn(C)c1N1CCOCC1`: the cytotoxicity at 10 µM was 4.8%.

On to `CCC(CC)NC(=O)Cn1cc(C(N)=O)c(-c2ccccc2)n1`, for which the cytotoxicity at 10 µM is -6.87%.

Take `Cc1nnc(NCCc2nc3ccc(F)cc3n2C)c(C#N)c1C`: the cytotoxicity at 10 µM was -0.744%.

Consider `O=C(CCC1CCCCC1)NS(=O)(=O)CC1CC1`, for which the cytotoxicity at 10 µM is -9.69%.

As to `COc1ccc(NC(=O)C2CC2)cc1OCc1cccnc1`, the cytotoxicity at 10 µM was -50.5%.

Regarding `CCNC(=O)CCC(=O)Nc1ccc2nn(C(C)C)cc2c1`, the cytotoxicity at 10 µM was -141%.

As for `CN1CCC(C)(CNC(=O)c2ccc(SCc3cccnc3)cc2)CC1`, the cytotoxicity at 10 µM worked out at 12.4%.

As for `COc1cccc(F)c1C(C)NC(=O)NCc1ccnc(C)n1` (configuration not stated), the cytotoxicity at 10 µM is -10.9%.

`CN(c1ccc(C#N)cn1)C1CCCN(Cc2noc(C3CC3)n2)C1` (configuration not stated): the cytotoxicity at 10 µM is -17.2%.

As to `CC(C)C1CCN(C(=O)NCC(=O)N(C)CC(F)(F)F)CC1`, the cytotoxicity at 10 µM is 20.7%.

Take `CN(C)c1cccc(CNCc2ccc(N3CCOCC3)cc2)c1`: the cytotoxicity at 10 µM was 11.3%.

As to `COc1ccccc1CCN(C)Cc1nc(N)nc(N(C)C)n1`, the cytotoxicity at 10 µM came out at 6.96%.

As for `CC(=O)N1CCN(C(=O)CNc2ccc3ncsc3c2)CC1`, the cytotoxicity at 10 µM is -2.01%.

Take `Cc1csc(C2(NCC(O)COc3ccc(F)cc3)CCC2)n1` (configuration not stated): the cytotoxicity at 10 µM was 14.9%.

As for `C[S+]([O-])c1nncn1CC(=O)c1ccc(Cl)c(Cl)c1` (configuration not stated), the cytotoxicity at 10 µM is -4.34%.

Consider `O=C(Nc1nc2c(s1)CCC2)c1cccnc1N1CCOCC1`, for which the cytotoxicity at 10 µM turned out to be 8.5%.

With `CC(C)NC(=O)N1CCc2nc(C(=O)NCc3ccccc3)sc2CC1`, the cytotoxicity at 10 µM worked out at 4.17%.

On to `O=C(c1ccoc1)N1CC[C@@H]2O[C@H](COCc3ccccn3)CC[C@@H]21`, for which the cytotoxicity at 10 µM was determined as 5.48%.

`Cc1cc(CN2CC[C@H]3C[C@H](C)O[C@@H]3C2)no1`: the cytotoxicity at 10 µM was -1.42%.

On to `COc1ccc(CN2CCCC(N3CCCC3)C2)cc1Cn1cncn1` (configuration not stated), for which the cytotoxicity at 10 µM worked out at 7.33%.

`Cc1nccn1CCCN1CCC2(CCC(=O)N(CC3CC3)C2)CC1`: the cytotoxicity at 10 µM is 3.12%.

In the case of `O=C(CCN1CCCC(CO)(CC2CC2)C1)NC1CCCCC1` (configuration not stated), the cytotoxicity at 10 µM turned out to be 1.91%.

In the case of `Cc1cc(C(=O)NCc2cccnc2N2CCCC(O)C2)[nH]n1` (configuration not stated), the cytotoxicity at 10 µM was 4.52%.

For the molecule `COC(=O)CNC(=O)C1(N(C)Cc2ccccc2)Cc2ccccc2C1`, the cytotoxicity at 10 µM came to 3.82%.

With `CN(CCc1ccccc1)C(=O)c1cc(CN2CCC(O)CC2)on1`, the cytotoxicity at 10 µM was -2.92%.

For the molecule `CN[C@@H](C)C(=O)N(Cc1cccc(C)c1)Cc1ccccc1OC`, the cytotoxicity at 10 µM was -39.5%.

Regarding `CC(C)C1CN(c2cnccn2)CCC(=O)N1Cc1ccc(F)cc1` (configuration not stated), the cytotoxicity at 10 µM worked out at 3.67%.

With `Cc1c[nH]c(C(=O)N2CCC(c3nnc(CN(C)CCO)n3C)CC2)c1`, the cytotoxicity at 10 µM was -3.52%.

On to `COCc1cc(CN(C)C(=O)CCC(=O)Nc2cc(C)ccc2F)n[nH]1`, for which the cytotoxicity at 10 µM was -14.5%.

Take `C[C@@H]1CN(C(=O)CCCn2nnc(-c3ccc(F)cc3)n2)C[C@]1(C)O`: the cytotoxicity at 10 µM was 14.2%.

Take `O=C(NCC(F)(F)F)C(c1cccnc1)N1CCCC1` (configuration not stated): the cytotoxicity at 10 µM was 2.26%.

Consider `Cc1cc(C)n(C2CN(c3nc(N)nc4c3CCCC4)C2)n1`, for which the cytotoxicity at 10 µM is -44.4%.

Regarding `CCCn1ccnc1-c1nccn1CCN(C)C`, the cytotoxicity at 10 µM is -1.04%.

`CC(C)Cn1c(=O)n(CCn2cc(Cl)cn2)c2cc(C(=O)O)cnc21`: the cytotoxicity at 10 µM was 3.72%.

Take `CCc1oc(C(=O)NCCc2nc(C(=O)O)cs2)cc1CN1CCCC1`: the cytotoxicity at 10 µM turned out to be 19.3%.

As to `CNS(=O)(=O)c1ccc(CN2CCCN(CC(C)C)CC2)cc1`, the cytotoxicity at 10 µM turned out to be 4.03%.

On to `COCCCC1CCCCN1Cc1cnn(C)c1C1CC1` (configuration not stated), for which the cytotoxicity at 10 µM was -2.52%.

For `CCCNc1ncc(-c2cc(C3CC3)nc(N)c2C#N)cn1`, the cytotoxicity at 10 µM came to 8.26%.

`COC(=O)c1cc(OCC2CCC2)cc(C(=O)N[C@@H](C)CO)c1`: the cytotoxicity at 10 µM was -2.18%.

In the case of `Cc1cnc(CNC(=O)CCCn2cnc3ccccc3c2=O)cn1`, the cytotoxicity at 10 µM is -7.2%.

As for `Cc1ccc(-c2ccnc(NC(C)c3n[nH]c(C)n3)n2)c(C)n1` (configuration not stated), the cytotoxicity at 10 µM is 2.83%.

Turning to `Nc1cc(O)nc(CCNC(=O)CC[C@@H]2CCCN3CCCC[C@H]23)n1`, the cytotoxicity at 10 µM was -1.89%.

As to `CC(C)(C)OC(=O)NC1CCCN(Cc2cccc(O)c2)C1` (configuration not stated), the cytotoxicity at 10 µM was -45.3%.

Consider `CCn1cc(CN2CCCN(C3Cc4ccccc4C3)CC2)c(C)n1`, for which the cytotoxicity at 10 µM is -10.9%.

Consider `O=C(N[C@H]1COC[C@@H]1N1CCCC1)c1csc(-c2cccs2)n1`, for which the cytotoxicity at 10 µM stood at 9.71%.

Take `CN(Cc1cc[nH]n1)C(=O)c1cccc(CCC(C)(C)O)c1`: the cytotoxicity at 10 µM is -0.0174%.

With `Cc1ccc(=O)n(CC2(O)CCN(Cc3ccsc3)CC2)n1`, the cytotoxicity at 10 µM stood at 0.642%.

As for `O=C(CN1CCOC(Cn2cncn2)C1)NCc1cccs1` (configuration not stated), the cytotoxicity at 10 µM is -10.2%.

For the molecule `COc1cccc(S(=O)(=O)NC(=O)COC2CCCC2)c1`, the cytotoxicity at 10 µM was -7.1%.

Turning to `CCc1nc(C2CCCN2CC(=O)Nc2nncs2)no1` (configuration not stated), the cytotoxicity at 10 µM is -9.47%.

`Cn1ccnc1CN1CCN(Cc2ccccc2C#N)CC1`: the cytotoxicity at 10 µM is -3.83%.

As for `Cc1cnn(CC2CCCN2C(=O)c2ccc(C(N)=O)cn2)c1` (configuration not stated), the cytotoxicity at 10 µM was -4.64%.

On to `O=C(Cn1cnc(NC(=O)CC2CCCC2)n1)NCc1ccccc1`, for which the cytotoxicity at 10 µM is -4.1%.

As for `Cc1noc2ncc(C(=O)N3CCCC3c3ccncc3)cc12` (configuration not stated), the cytotoxicity at 10 µM is -5.66%.

As for `CC(C(=O)N1CCN(c2ccccc2Cl)CC1)n1cncn1` (configuration not stated), the cytotoxicity at 10 µM came to 5.17%.

Turning to `Cc1n[nH]c(C2CN(C(=O)Cn3ccccc3=O)CCO2)n1` (configuration not stated), the cytotoxicity at 10 µM amounted to 5.75%.

On to `Cc1cc(NC(=O)NCC(C)N2CCc3ccccc32)no1` (configuration not stated), for which the cytotoxicity at 10 µM is -6.34%.

Regarding `c1ccc(-c2cnc(CNCC3CCCN3c3cccnn3)o2)cc1` (configuration not stated), the cytotoxicity at 10 µM was 1.56%.

On to `CC(C)c1cc(C(=O)NCC2CCCN(C(C)C)C2)n(C)n1` (configuration not stated), for which the cytotoxicity at 10 µM was -1.75%.

For `Cn1cc(CN2CCC3(CC2)CCN(C(=O)c2cscn2)CC3)cn1`, the cytotoxicity at 10 µM was -0.937%.

For `CCc1ccc(CN2CCC3(CC2)CN(c2cnn(C)c2)C(=O)CO3)o1`, the cytotoxicity at 10 µM is 0.777%.

In the case of `c1ccc(CCNc2cccc(C3CCCNC3)n2)cc1` (configuration not stated), the cytotoxicity at 10 µM is -3.18%.

For the molecule `O=C(c1ccoc1)N1CCOCC2(CCN(C3CCOCC3)C2)C1` (configuration not stated), the cytotoxicity at 10 µM is -6.11%.

For `O=S(=O)(C1CC1)N1CCO[C@@H]2CC(COCc3cccnc3)C[C@H]21` (some centres not stated), the cytotoxicity at 10 µM came out at 7.01%.

Turning to `CN(C)S(=O)(=O)N1CC[C@]2(C[C@H](Oc3ncccc3F)CO2)C1`, the cytotoxicity at 10 µM stood at 2.47%.

In the case of `Nc1cnn(CC(=O)N2CCCCC2)c1`, the cytotoxicity at 10 µM is -3.15%.

Take `CCN(C)c1ncnc2c1CCN(Cc1ccc(OC)cc1)CC2`: the cytotoxicity at 10 µM is 9.88%.

As to `NC1(c2nc(C(F)(F)F)cc(=O)[nH]2)CCCCC1`, the cytotoxicity at 10 µM came out at 11%.

Consider `CCC(=O)N1CCC[C@]2(C(=O)N(C)C)CN(c3ccccn3)C[C@@H]2C1`, for which the cytotoxicity at 10 µM worked out at 11.5%.
